Converted amounts (≈) assume the structure as drawn.
How the values were obtained:
[1] = Cmax in Wistar rat plasma at 2 mg/kg, po administered 2 hrs after aminobenzotriazol-treatment; type: ADME, organism-based; set-up: dose 2 mg/kg, route oral
Summary of the method: (§1)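 Male Wistar rats dosed iv at 0.2 mg/kg or po at 2 mg/kg. In the inhibited arm, the broad CYP inhibitor aminobenzotriazol was given orally 2 h before dosing. Clearance, Vss and half-life derived from plasma concentrations after the iv dose; Cmax and Tmax from the po dose.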

[2] = Aqueous solubility of the compound at pH 7 by UV-HPLC method; type: physicochemical
Summary of the method: (§2)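 Compound dispensed from a 10 mM DMSO stock and the solvent evaporated. Residue stirred 24 h at room temperature in buffer: citrate (55 mM) pH 4.0 or phosphate (67 mM) pH 7.0. Mixture filtered by centrifugation. Filtrate concentration measured by HPLC-UV against calibration solutions.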

[3] = Aqueous solubility of the compound at pH 4 by UV-HPLC method; type: physicochemical; summary of the method: as §2
Rattus norvegicus [4] = experiment: Cardiovascular toxicity in spontaneously hypertensive rat assessed as induction of AV block type 2 at 100 mg/kg, po by telemetry method; type: organism-based; conditions: in vivo
Summary of the method: (§3)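 Conscious, freely moving male spontaneously hypertensive rats with telemetry recording MAP, HR and ECG. Single oral dose (5 ml/kg) given as a suspension in 0.5% w/v methylcellulose in water, in the morning during the sleep phase. Vehicle controls run in parallel, n = 8 per group.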

MDR1 = experiment: Efflux ratio of permeability in MDCK cells expressing MDR1 (unknown origin); type: ADME, cell-based, Canis lupus familiaris; conditions: dog
Summary of the method: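 MDR1-transfected MDCK cell monolayers. Compound tested at 1 µM. Apparent permeability measured in both directions, apical to basolateral and basolateral to apical. Efflux ratio taken from the two directional permeabilities.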

Cytochrome P450 2C9 = Cytochrome P450 2C9 (Homo sapiens, UniProt P11712); experiment: Inhibition of CYP2C9 (unknown origin); type: ADME
Sequence of Cytochrome P450 2C9 (P11712 whole entry): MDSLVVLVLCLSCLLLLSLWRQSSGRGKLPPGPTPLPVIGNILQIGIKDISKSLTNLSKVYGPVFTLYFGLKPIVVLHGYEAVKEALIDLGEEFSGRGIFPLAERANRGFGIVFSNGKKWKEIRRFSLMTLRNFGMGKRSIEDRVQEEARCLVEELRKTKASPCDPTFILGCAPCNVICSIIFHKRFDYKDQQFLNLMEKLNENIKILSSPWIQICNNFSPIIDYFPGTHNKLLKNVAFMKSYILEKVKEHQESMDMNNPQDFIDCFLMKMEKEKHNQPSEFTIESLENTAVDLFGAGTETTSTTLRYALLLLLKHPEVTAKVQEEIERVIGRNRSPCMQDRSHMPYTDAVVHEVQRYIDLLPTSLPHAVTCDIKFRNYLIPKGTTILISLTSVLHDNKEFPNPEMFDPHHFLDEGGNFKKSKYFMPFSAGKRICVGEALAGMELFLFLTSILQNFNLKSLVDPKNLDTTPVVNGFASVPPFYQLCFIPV

[5] = Tmax in Wistar rat plasma at 2 mg/kg, po administered 2 hrs after aminobenzotriazol-treatment; type: ADME, organism-based
Summary of the method: (§4)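 Rats dosed orally with the CYP inhibitor aminobenzotriazol 2 h before the iv dose of 0.2 mg/kg. Oral dose was 2 mg/kg.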

Rattus norvegicus [6] = organism: Rattus norvegicus; experiment: Inhibition of Wistar rat brain potassium channel at 10 uM assessed as reduction in slow potassium current at -80 mV holding potential measured after 180 secs
Summary of the method: (§5)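 Cortical neurons from E18 Wistar rat embryos, cultured 9-15 days, recorded by manual patch clamp from a holding potential of -80 mV. K+ currents: one 50-ms step to 0 mV, fast as peak outward and slow as end-of-pulse current. Na+ currents: train of fifteen 10-ms steps to 0 mV, peak inward current read at the first and last pulses. Effects read at least 180 s after application.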

[7] = Volume of distribution at steady state in Wistar rat plasma at 0.2 mg/kg, iv administered 2 hrs after aminobenzotriazol-treatment; type: ADME, organism-based; conditions: read-out: Vdss; summary of the method: as §4
[8] = biological target: Voltage-dependent T-type calcium channel subunit alpha-1I (Homo sapiens, UniProt Q9P0X4); experiment: Inhibition of human T-type calcium channel Cav3.3 expressed in CHO cells assessed as inhibition of calcium tail current at -60 mV holding potential measured after 150 secs by QPatch assay; type: cell-based
Sequence of Voltage-dependent T-type calcium channel subunit alpha-1I (Q9P0X4 whole entry): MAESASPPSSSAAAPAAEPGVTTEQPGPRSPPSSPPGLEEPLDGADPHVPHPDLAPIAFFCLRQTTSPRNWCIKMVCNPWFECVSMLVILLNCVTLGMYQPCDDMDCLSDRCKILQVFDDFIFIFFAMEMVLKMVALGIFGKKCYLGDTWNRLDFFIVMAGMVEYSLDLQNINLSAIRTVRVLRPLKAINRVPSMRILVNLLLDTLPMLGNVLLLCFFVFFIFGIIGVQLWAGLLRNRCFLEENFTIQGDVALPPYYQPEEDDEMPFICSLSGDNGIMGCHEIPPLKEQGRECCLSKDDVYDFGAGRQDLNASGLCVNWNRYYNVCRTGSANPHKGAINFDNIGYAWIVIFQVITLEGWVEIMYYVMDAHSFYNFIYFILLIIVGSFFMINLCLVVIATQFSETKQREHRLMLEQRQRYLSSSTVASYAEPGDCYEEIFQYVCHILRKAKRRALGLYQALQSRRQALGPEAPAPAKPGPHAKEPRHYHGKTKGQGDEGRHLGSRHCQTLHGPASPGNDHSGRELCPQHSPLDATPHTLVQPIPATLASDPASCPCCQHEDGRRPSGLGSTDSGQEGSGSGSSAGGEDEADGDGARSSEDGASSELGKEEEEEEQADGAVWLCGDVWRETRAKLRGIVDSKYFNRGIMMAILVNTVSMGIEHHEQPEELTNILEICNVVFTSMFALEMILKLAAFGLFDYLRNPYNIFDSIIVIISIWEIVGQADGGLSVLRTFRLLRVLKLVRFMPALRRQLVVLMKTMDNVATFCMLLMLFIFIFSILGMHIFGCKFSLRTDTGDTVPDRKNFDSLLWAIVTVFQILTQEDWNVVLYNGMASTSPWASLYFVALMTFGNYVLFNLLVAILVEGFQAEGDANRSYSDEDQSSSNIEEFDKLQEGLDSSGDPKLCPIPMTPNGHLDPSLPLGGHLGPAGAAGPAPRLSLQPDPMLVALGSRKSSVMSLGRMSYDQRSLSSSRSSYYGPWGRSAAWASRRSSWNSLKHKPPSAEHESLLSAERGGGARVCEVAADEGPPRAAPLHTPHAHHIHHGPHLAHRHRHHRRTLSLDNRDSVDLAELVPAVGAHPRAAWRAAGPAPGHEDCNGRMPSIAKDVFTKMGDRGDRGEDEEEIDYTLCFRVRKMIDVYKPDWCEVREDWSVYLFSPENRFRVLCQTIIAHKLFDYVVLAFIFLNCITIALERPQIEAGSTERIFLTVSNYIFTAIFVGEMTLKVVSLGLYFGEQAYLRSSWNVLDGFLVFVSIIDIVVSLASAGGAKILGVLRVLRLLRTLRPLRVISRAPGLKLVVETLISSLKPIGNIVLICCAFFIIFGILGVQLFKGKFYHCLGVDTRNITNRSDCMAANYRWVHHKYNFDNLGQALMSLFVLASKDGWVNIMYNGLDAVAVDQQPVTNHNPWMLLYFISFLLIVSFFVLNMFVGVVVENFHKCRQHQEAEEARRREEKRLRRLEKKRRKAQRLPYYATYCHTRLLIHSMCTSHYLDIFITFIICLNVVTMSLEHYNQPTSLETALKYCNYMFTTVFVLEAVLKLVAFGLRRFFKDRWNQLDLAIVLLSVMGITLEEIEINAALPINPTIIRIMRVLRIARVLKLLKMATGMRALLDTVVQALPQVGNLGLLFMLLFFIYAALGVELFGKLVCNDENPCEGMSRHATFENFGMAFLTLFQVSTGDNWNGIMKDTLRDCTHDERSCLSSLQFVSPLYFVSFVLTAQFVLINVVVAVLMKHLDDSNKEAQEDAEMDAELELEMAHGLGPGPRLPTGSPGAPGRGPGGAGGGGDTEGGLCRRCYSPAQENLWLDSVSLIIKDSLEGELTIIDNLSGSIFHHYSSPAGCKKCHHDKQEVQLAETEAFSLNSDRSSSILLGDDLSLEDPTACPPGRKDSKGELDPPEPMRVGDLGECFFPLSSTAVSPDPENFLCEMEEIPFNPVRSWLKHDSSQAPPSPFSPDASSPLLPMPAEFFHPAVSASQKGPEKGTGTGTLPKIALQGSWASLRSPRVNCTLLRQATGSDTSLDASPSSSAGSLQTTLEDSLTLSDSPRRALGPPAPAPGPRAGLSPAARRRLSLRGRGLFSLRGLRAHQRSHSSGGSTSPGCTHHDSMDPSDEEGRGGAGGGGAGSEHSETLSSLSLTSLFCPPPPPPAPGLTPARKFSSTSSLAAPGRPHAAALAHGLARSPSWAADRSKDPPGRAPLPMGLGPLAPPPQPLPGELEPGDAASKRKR
Summary of the method: (§6)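 CHO cells stably expressing human Cav3.1, Cav3.2 or Cav3.3, automated QPatch recording. 3-ms depolarization to +20 mV from a holding potential of -90 or -60 mV. Ca2+ tail current measured at -60 mV. Cs-glutamate internal and TEA-Cl external solution with 5 mM Ca2+. Effect read 150 s after application.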

Rattus norvegicus [9] = experiment: Cardiovascular toxicity in spontaneously hypertensive rat assessed as reduction in mean […] pressure after 18 hrs at 100 mg/kg, po; type: organism-based; conditions: in vivo; summary of the method: as §3
[10] = biological target: Voltage-dependent T-type calcium channel subunit alpha-1G (Homo sapiens, UniProt O43497); experiment: Inhibition of human T-type calcium channel Cav3.1 expressed in CHO cells assessed as inhibition of calcium tail current at -60 mV holding potential measured after 150 secs by QPatch assay; type: cell-based; summary of the method: as §6
[11] = Fraction unbound in human plasma; type: ADME, cell-free
[12] = Half life in Wistar rat plasma at 0.2 mg/kg, iv; type: ADME, organism-based; summary of the method: as §1
[13] = biological target: Voltage-dependent T-type calcium channel subunit alpha-1H (Homo sapiens, UniProt O95180); experiment: Inhibition of recombinant T-type calcium channel Cav3.2 (unknown origin) expressed in HEK293 cells assessed as inhibition of CaCl2-induced calcium influx preincubated for 3 mins prior CaCl2 addition by Fluo-4-AM dye-based FLIPR assay; type: cell-based
Summary of the method: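 HEK293 cells stably expressing Cav3.2, plated overnight at 37°C, loaded 1 h at 37°C with 3 µM Fluo-4-AM in HBSS/Hepes pH 7.4, then washed. Compound in TEAC buffer (100 mM tetraethylammonium chloride, pH 7.2), 3-fold series from 10 µM to 0.05 nM, 3 min before CaCl2 to a final 10 mM. IC50 fitted sigmoidally to the fluorescence AUC against vehicle signal; mean of at least two independent experiments.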

[14] = Intrinsic clearance in rat hepatocytes; type: ADME, cell-based, Hepatocyte
[15] = Drug uptake in Wistar rat CSF at 10 mg/kg, po measured after 3 hrs; type: ADME, organism-based, Cerebrospinal fluid; conditions: read-out: Drug uptake
Summary of the method: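 Male Wistar rats given oral doses of 10, 30 or 100 mg/kg. Plasma, brain and CSF collected at 1 h, and at 3 h for the 10 mg/kg dose; compound concentrations measured in each.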

[16] = Fraction unbound in Wistar rat microsomes; type: ADME, Microsome
[17] = Metabolic stability in rat microsomes measured per mg protein; type: ADME, Microsome
Rattus norvegicus [18] = organism: Rattus norvegicus; experiment: Inhibition of Wistar rat brain neuronal sodium channel assessed as reduction in peak inward current at 10 uM measured during first peak; summary of the method: as §5
[19] = biological target: Voltage-dependent L-type calcium channel subunit alpha-1C (Homo sapiens, UniProt Q13936); experiment: Inhibition of recombinant […] calcium channel Cav1.2 (unknown origin) expressed in HEK293 cells assessed as inhibition of Kcl-induced calcium influx preincubated for 3 mins prior CaCl2 addition by Fluo-4-AM dye-based FLIPR assay; type: cell-based
Sequence of Voltage-dependent L-type calcium channel subunit alpha-1C (Q13936 whole entry): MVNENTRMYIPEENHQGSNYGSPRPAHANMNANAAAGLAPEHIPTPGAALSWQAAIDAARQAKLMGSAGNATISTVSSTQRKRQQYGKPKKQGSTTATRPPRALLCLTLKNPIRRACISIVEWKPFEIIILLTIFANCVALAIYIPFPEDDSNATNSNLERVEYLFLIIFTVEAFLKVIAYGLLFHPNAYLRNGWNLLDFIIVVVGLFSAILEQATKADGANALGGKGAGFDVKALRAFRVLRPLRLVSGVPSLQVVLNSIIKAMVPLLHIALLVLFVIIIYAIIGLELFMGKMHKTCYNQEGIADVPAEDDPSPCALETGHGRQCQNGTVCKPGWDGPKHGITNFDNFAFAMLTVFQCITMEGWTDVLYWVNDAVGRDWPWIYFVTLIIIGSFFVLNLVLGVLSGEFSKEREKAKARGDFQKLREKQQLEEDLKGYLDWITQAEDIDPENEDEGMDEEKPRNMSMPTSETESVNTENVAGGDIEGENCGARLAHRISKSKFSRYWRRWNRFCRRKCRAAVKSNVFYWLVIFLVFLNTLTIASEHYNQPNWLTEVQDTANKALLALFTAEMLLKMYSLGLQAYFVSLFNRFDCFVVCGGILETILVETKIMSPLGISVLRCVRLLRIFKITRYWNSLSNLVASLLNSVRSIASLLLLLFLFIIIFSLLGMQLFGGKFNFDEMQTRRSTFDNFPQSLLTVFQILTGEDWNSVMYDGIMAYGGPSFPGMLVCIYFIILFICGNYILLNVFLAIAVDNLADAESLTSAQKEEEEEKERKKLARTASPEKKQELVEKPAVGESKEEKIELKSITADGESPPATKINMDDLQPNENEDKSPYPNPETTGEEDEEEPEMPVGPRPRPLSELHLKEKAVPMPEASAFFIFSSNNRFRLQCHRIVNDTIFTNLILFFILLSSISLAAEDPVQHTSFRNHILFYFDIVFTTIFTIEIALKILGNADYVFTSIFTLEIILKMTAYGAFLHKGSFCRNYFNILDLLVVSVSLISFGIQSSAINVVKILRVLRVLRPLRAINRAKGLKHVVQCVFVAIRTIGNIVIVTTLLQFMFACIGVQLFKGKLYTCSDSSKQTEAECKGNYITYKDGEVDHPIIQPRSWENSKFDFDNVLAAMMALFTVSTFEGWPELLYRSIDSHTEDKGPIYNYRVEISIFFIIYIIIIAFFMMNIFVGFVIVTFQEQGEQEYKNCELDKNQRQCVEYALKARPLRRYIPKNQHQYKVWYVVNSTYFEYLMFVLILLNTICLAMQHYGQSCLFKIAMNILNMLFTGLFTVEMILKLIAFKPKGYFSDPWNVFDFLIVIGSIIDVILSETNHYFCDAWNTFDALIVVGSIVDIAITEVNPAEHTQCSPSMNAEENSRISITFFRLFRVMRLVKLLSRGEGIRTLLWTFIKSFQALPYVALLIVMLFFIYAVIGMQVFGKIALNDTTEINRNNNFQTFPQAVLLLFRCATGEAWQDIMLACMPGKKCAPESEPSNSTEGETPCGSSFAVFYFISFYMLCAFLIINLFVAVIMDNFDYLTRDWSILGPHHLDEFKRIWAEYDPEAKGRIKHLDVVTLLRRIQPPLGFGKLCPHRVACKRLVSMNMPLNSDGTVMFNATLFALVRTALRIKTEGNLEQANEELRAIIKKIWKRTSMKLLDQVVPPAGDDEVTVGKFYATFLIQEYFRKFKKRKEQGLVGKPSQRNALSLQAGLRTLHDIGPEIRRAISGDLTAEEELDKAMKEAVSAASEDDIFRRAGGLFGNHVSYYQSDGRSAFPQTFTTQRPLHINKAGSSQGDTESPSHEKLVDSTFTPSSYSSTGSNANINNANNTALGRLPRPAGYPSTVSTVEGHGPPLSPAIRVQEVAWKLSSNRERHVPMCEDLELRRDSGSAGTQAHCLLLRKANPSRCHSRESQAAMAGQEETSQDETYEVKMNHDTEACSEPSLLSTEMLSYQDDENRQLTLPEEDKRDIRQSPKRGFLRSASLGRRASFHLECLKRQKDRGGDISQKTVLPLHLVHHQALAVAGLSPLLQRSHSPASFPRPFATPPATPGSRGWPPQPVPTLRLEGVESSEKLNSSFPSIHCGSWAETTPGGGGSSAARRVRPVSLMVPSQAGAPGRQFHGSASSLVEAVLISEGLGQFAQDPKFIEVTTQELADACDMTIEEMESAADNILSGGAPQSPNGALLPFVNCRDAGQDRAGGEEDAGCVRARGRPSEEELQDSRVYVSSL
Summary of the method: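 HEK293 cells stably expressing the channel, seeded overnight and loaded 1 h at 37°C with 3 µM Fluo-4-AM. Compounds given as a 3-fold dilution series from 10 µM to 0.05 nM and incubated 3 min. For T-type channels, dilutions in TEAC buffer and stimulation with 10 mM final CaCl2. For Cav1.2, dilutions in assay buffer and stimulation with 20 mM final KCl. IC50 from area under the fluorescence trace against vehicle; mean of at least two experiments.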

Rattus norvegicus [20] = experiment: Cardiovascular toxicity in spontaneously hypertensive rat assessed as decrease in mean […] pressure at 100 mg/kg, po by telemetry method; type: organism-based; conditions: in vivo; summary of the method: as §3
[21] = Oral bioavailability in Wistar rat plasma at 2 mg/kg administered 2 hrs after aminobenzotriazol-treatment; type: ADME, organism-based; summary of the method: as §4
[22] = Plasma concentration in Wistar rat at 10 mg/kg, po measured after 1 hr; type: ADME, organism-based
Rattus norvegicus [23] = experiment: Cardiovascular toxicity in spontaneously hypertensive rat assessed as increase in PR interval of ECG at 100 mg/kg, po; type: organism-based; conditions: in vivo; summary of the method: as §3
Rattus norvegicus [24] = experiment: Anticonvulsant activity in WAG/Rij rat model of generalized nonconvulsive absence-like epilepsy assessed as decrease in duration of spontaneous seizures at 100 mg/kg, po administered as single dose at beginning of nocturnal active phase measured over 4 hrs by radiotelometry relative to vehicle control

For `O=C(Nc1ccc(F)cc1)N1N=C(c2ccncc2)CC1c1ccc(F)cc1` (stereo unspecified), the Cmax [1] was 150 nM, the solubility [2] was 2 µg/mL (≈ 5.29 µM) and the solubility [3] was 33 µg/mL (≈ 87.2 µM). The Activity (Rattus norvegicus [4]) was “Toxic”, the efflux ratio (MDR1) was 1 and the IC50 (Cytochrome P450 2C9) was 1800 nM. It also gave a Tmax [5] of 6.6 h, an inhibition (Rattus norvegicus [6]) of 3% and a Vd [7] of 17 L/kg. For the same compound, the IC50 [8] was 2000 nM, the Activity (Rattus norvegicus [9]) was “Non-Toxic” and the IC50 [10] was 450 nM. It also gave a fraction unbound [11] of 0.02, a half-life [12] of 7.1 h and an IC50 [13] of 33 nM. The CLH [14] was 5.7 µL/min, the concentration at 3 h [15] was 29 nM and the fraction unbound [16] was 0.5. It also gave a microsomal CLint [17] of 104 µL/min/mg, an inhibition (Rattus norvegicus [18]) of 15% and an IC50 [19] of 6400 nM. For the same compound, the Activity (Rattus norvegicus [20]) was 12 mmHg, the bioavailability [21] was 100% and the concentration at 1 h [22] was 270 nM. For the same compound, the Activity (Rattus norvegicus [23]) was “Toxic” and the inhibition in vivo at 100 mg/kg (Rattus norvegicus [24]) was > 99%.

Source: ChEMBL document CHEMBL3853331, “Preparation, Antiepileptic Activity, and Cardiovascular Safety of Dihydropyrazoles as Brain-Penetrant T-Type Calcium Channel Blockers” (J Med Chem, 2016)
